Laboratory results reported in ChEMBL document CHEMBL4613286, “Developing Cyclic Opioid Analogues: Fluorescently Labeled Bioconjugates of Biphalin” (ACS Med Chem Lett, 2020).

How the values were obtained:
[1] = target: T1, Kappa-type opioid receptor (Homo sapiens, UniProt P41145); assay: Agonist activity at human KOR expressed in CHO cell membranes after 1 hr by [35S]GTPgammaS binding assay; format: functional
Procedure, shortened: (§1)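 Membranes (15 μg protein) from CHO cells stably expressing human DOR, MOR or KOR, grown in DMEM/F12 with 10% heat-inactivated FBS and G418 selection. Concentration curves of agonist incubated with 0.1 nM 35S-GTPγS for 1 h at 30 °C, then filtered and scintillation counted. […] EC50 and Emax from 3-parameter fit, Hill slope fixed at 1. Mean ± SEM, N = 3.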

[2] = target: T1, Kappa-type opioid receptor; assay: Agonist activity at human KOR expressed in CHO cell membranes after 1 hr by [35S]GTPgammaS binding assay relative to U50,488; format: functional; procedure, shortened: as §1
Mu-type opioid receptor [3] = target: T2, Mu-type opioid receptor (Homo sapiens, UniProt P35372); assay: Displacement of [3H]diprenorphine human MOR expressed in CHO cell membranes after 1 hr by micro beta2 scintillation counting method; format: cell-based
[4] = target: T3, Delta-type opioid receptor (Homo sapiens, UniProt P41143); assay: Displacement of [3H]diprenorphine human delta opioid receptor expressed in CHO cell membranes after 1 hr by micro beta2 scintillation counting method
[5] = target: T3, Delta-type opioid receptor; assay: Agonist activity at human DOR expressed in CHO cell membranes after 1 hr by [35S]GTPgammaS binding assay; format: functional; procedure, shortened: as §1
Mu-type opioid receptor [6] = target: T2, Mu-type opioid receptor; assay: Agonist activity at human MOR expressed in CHO cell membranes after 1 hr by [35S]GTPgammaS binding assay relative to DAMGO; format: functional; procedure, shortened: as §1
Homo sapiens = species on record: Homo sapiens; assay: Selectivity index, ratio of Ki for displacement of [3H]diprenorphine human mu opioid receptor expressed in CHO cell membranes to Ki for displacement of [3H]diprenorphine human delta opioid receptor expressed in CHO cell membranes
[7] = target: T3, Delta-type opioid receptor; assay: Agonist activity at human DOR expressed in CHO cell membranes after 1 hr by [35S]GTPgammaS binding assay relative to SNC80; format: functional; procedure, shortened: as §1
Mu-type opioid receptor [8] = target: T2, Mu-type opioid receptor; assay: Agonist activity at human MOR expressed in CHO cell membranes after 1 hr by [35S]GTPgammaS binding assay; format: functional
Procedure, shortened: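 Membranes (15 μg protein) from CHO cells stably expressing human DOR, MOR or KOR, grown in DMEM/F12 with 10% heat-inactivated FBS and G418 selection. Concentration curves of agonist incubated with 0.1 nM 35S-GTPγS for 1 h at 30 °C, then filtered and scintillation counted. EC50 and Emax from 3-parameter fit, Hill slope fixed at 1. Mean ± SEM, N = 3.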

[9] = target: T1, Kappa-type opioid receptor; assay: Displacement of [3H]diprenorphine human kappa opioid receptor expressed in CHO cell membranes after 1 hr by micro beta2 scintillation counting method
Procedure, shortened: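 Membranes (20–25 μg protein) from CHO cells expressing human DOR or KOR were incubated 1 h at rt with concentration curves of compound and fixed 3H-diprenorphine (1.2–4.6 nM). Incubations ended by rapid GF/B filtration, then scintillation counted. […] Ki from one-site competition fit using the radioligand KD measured in each cell line. Mean ± SEM, N = 3.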

T1 sequence (P41145 whole entry): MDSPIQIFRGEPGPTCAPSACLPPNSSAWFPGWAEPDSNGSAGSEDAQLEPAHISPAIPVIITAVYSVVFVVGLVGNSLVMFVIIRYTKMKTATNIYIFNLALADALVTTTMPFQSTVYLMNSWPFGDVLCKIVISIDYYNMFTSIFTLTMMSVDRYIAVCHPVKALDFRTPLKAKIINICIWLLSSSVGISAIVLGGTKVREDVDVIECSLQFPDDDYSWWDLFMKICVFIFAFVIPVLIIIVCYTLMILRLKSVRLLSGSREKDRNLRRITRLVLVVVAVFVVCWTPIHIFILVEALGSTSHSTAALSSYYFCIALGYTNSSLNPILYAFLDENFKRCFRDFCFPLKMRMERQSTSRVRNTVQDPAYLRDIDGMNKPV
T2 sequence (P35372 whole entry): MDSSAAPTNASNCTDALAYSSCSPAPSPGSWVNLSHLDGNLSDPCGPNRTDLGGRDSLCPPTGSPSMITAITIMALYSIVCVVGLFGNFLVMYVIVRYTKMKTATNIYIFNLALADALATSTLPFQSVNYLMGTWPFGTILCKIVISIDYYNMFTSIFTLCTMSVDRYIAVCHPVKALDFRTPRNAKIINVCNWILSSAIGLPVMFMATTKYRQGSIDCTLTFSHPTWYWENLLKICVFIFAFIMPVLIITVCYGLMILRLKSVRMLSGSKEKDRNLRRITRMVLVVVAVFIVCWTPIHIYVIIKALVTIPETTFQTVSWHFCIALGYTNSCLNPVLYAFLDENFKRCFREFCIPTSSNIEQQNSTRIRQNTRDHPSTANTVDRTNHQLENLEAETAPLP
T3 sequence (P41143 whole entry): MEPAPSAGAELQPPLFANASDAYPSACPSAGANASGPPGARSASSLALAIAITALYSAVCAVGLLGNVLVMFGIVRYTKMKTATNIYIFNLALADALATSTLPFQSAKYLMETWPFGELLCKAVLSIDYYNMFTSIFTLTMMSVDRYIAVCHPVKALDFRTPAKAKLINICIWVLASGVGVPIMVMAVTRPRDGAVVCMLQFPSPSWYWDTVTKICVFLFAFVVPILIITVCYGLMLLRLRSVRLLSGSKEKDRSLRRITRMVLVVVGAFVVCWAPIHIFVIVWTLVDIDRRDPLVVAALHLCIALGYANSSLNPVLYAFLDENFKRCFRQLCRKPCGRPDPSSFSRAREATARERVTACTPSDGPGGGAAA

| Structure (SMILES) | EC50 [1] [nM] | Emax [2] [%] | Ki (Mu-type opioid receptor [3]) [nM] | Ki [4] [nM] | EC50 [5] [nM] | Emax (Mu-type opioid receptor [6]) [%] | Ratio Ki (Homo sapiens) | Emax [7] [%] | EC50 (Mu-type opioid receptor [8]) [nM] | Ki [9] [µM] |
| --- | --- | --- | --- | --- | --- | --- | --- | --- | --- | --- |
| Cc1cc(=O)oc2ccc(N3C(=O)C4=C(SC[C@@H](NC(=O)[C@@H](N)Cc5ccc(O)cc5)C(=O)NCC(=O)N[C@@H](Cc5ccccc5)C(=O)NNC(=O)[C@H](Cc5ccccc5)NC(=O)CNC(=O)[C@H](NC(=O)[C@@H](N)Cc5ccc(O)cc5)CS4)C3=O)cc12 | 4100 | 50 | 790 | 120 | 190 | 80 | 5 to 8 | 55 | 290 | > 3.33 |
| Cc1cc(=O)oc2cc(NC(=O)CCN3C(=O)C4=C(SC[C@@H](NC(=O)[C@@H](N)Cc5ccc(O)cc5)C(=O)NCC(=O)N[C@@H](Cc5ccccc5)C(=O)NNC(=O)[C@H](Cc5ccccc5)NC(=O)CNC(=O)[C@H](NC(=O)[C@@H](N)Cc5ccc(O)cc5)CS4)C3=O)ccc12 | 1000 | 60 | 510 | 98 | 250 | 120 | 5 to 8 | 62 | 270 | > 3.33 |
| CN(C)c1cccc2c(S(=O)(=O)NCCN3C(=O)C4=C(SC[C@@H](NC(=O)[C@@H](N)Cc5ccc(O)cc5)C(=O)NCC(=O)N[C@@H](Cc5ccccc5)C(=O)NNC(=O)[C@H](Cc5ccccc5)NC(=O)CNC(=O)[C@H](NC(=O)[C@@H](N)Cc5ccc(O)cc5)CS4)C3=O)cccc12 | 460 | 46 | 91 | 15 | 40 | 79 | 5 to 8 | 47 | 21 | > 3.33 |
